Rows were chosen to be rich in hits. Some 2.3% of all compounds tested hit in one or more screens of this group.
TRPC4 potent: TRPC4 (mouse) allosteric potentiation; B-score at 10 µM; HEK293 TRPC4beta/mu-opioid, DAMGO EC20, Fluo-4 Ca2+ flux; active compounds read high; 310,000 tested, 0.42% active; Q9QUQ5;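 active means B-score of calcium response area above 5 SD of library B-scores, with initial fluorescence ratio within 5 SD of library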;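 further: B-score of integrated fluorescence ratio over time as area under calcium response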
TRPC6 inh: mouse TRPC6 channel inhibition. Q61143. AID 2553. B-score at 10 µM. HEK293-TRPC6, membrane potential dye, ACh-evoked depolarization; active compounds read low. 310,000 tested, 1.1% active;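 active means B-score under library mean minus 3 SD, initial fluorescence not abnormally high, positive integrated signal ratio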;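 further: B-score derived from integrated fluorescence ratio over the kinetic read; more negative B-score means stronger inhibition of depolarization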
TRPC6 act: activates the mouse TRPC6 cation channel. HEK293-TRPC6 membrane potential dye fluorescence; active compounds read high. 310,000 tested, 0.13% active. B-score at 10 µM. Q61143. AID 2550;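 active means B-score of the integrated fluorescence ratio above library mean plus 3 SD, and starting fluorescence ratio within library mean plus 5 SD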;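 further: higher score means more depolarization so channel activation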
TRPC4 act: opens the mouse TRPC4 cation channel. Q9QUQ5. HEK293 TRPC4beta/mu-opioid, Fluo4 calcium fluorescence; active compounds read high. B-score at 10 µM. 310,000 tested, 0.49% active. AID 2237;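 active means B-score above 5 SD of library B-scores, and initial fluorescence ratio not above library mean plus 5 SD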;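 further: positive B-score marks a calcium rise read as TRPC4 activation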
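System – HEK293 cells stably co-expressing mouse TRPC4beta and mu-opioid receptor · Signal – Fluo4 calcium-sensitive dye fluorescence, kinetic, 1 Hz baseline · Benchmarks – buffer (low) and maximal DAMGO (high) · Read-out – B score of integrated fluorescence ratio per well · Incubation – dye loading 45 min room temperature, 110 s kinetic read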
TRPC4 inh: TRPC4 (mouse) channel inhibition. Q9QUQ5. HEK293 TRPC4beta/mu-opioid, DAMGO-evoked Fluo4 calcium flux; active compounds read low. B-score at 10 µM. 300,000 tested, 0.39% active. AID 2247;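 active means B-score over 3 SD under the library average, no early fluorescence shift, positive overall ratio signal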
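Assay system – HEK293 line stably carrying TRPC4beta and mu-opioid receptor · Doses – single dose · Detection – Fluo4 calcium-dye fluorescence, kinetic read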
Numbers without * were called inactive; i = inactive.

SMILES	TRPC4 potent	TRPC6 inh	TRPC6 act	TRPC4 act	TRPC4 inh
Cc1ccc(-c2nnc(SCC(=O)NC3CCS(=O)(=O)C3)nc2-c2ccc(C)cc2)cc1 (centres undefined)	i	i	i	i	i
COc1ccc(-c2noc3c2-c2nc(-c4c(F)cccc4F)sc2CC3)cc1	i	i	i	i	i
Oc1ccc(-c2csc(-c3ccccc3)n2)cc1O	i	i	i	i	-6*
COc1ccccc1N1CCN(C(=O)c2ccc3c(c2)NC(=O)C(CSCc2ccccc2C)N3)CC1 (centres undefined)	i	-8.77*	i	i	i
c1ccc(Nc2nc(N3CCNCC3)nc(N3CCOCC3)n2)cc1	i	i	i	65*	i
CC(C)(C)C(=O)Nc1sc2c(c1C#N)CCN(Cc1ccccc1)C2	i	i	13.2*	i	i
COCCNc1c2c(nc3c(-c4ccccc4)c(C)nn13)CCC2	i	i	i	i	i
CCc1ccc(-n2c(SCC(=O)Nc3cccc(S(=O)(=O)NC4=NCCCCC4)c3)nc3ccccc3c2=O)cc1	i	i	i	i	i
C#CCNC(=O)C1=C[C@H](c2csc3ccccc23)C[C@H](OCc2ccc(CO)cc2)O1	i	i	i	52*	i
CCOC(=O)c1c(CN2CCCCC2)n(C)c2cc(Br)c(O)cc12	i	i	i	i	i
Cc1ccc2c(NC(=O)c3ccco3)cccc2n1	i	i	i	i	i
CC(=O)Cc1nsc(NC(=O)c2cn(-c3ccccc3)nc2-c2ccc(Br)cc2)n1	i	i	i	i	i
CCOc1cc(O)c(-c2[nH]ncc2-c2nc(C)cs2)cc1CC	20*	i	i	i	i
COc1ccc(-c2nn(-c3ccccc3)cc2C(=O)N2c3ccc(C)cc3C3CN(C)CCC32)cc1 (centres undefined)	15*	i	i	i	i
CN(C)C(CNC(=O)CSc1nnc(-c2ccco2)o1)c1ccccc1 (centres undefined)	i	i	i	64*	i
Cc1nn(Cc2ccccc2Cl)c(C)c1C(=O)NC1=NCCS1	i	i	i	i	i
COc1cccc(CC2(CO)CCCN(Cc3cn[nH]c3-c3ccccc3)C2)c1 (centres undefined)	i	i	i	i	i
Cc1ccc(C)c(S(=O)(=O)NCc2ccc(C(=O)NCc3ccccn3)cc2)c1	i	i	i	i	i
O=C(c1ccc(COc2ccccc2Br)cc1)N1CCCCC1	10*	i	i	i	i
Cc1oc(-c2ccc(Cl)cc2)nc1CS(=O)CC(=O)NCCCN(C)C1CCCCC1 (centres undefined)	16*	i	i	i	i
Cc1ccc(CNc2ccc3c(c2)ncn3C)cc1	i	i	i	i	i
COc1ccc(-n2c(O)c(/C=N/NS(=O)(=O)c3cc(C)ccc3C)c3ccccc3c2=O)cc1OC	i	i	i	i	i
Cc1ccc(NC(=O)Nc2cccc([N+](=O)[O-])c2)nc1	19*	i	i	i	i
CCN1CCN(S(=O)(=O)c2ccc(OC)cc2)CC1	i	i	i	i	i
NC(=O)C(c1cccc(Cl)c1)c1ncc(C(F)(F)F)cc1Cl (centres undefined)	15*	i	i	i	i
SMILES	TRPC4 potent	TRPC6 inh	TRPC6 act	TRPC4 act	TRPC4 inh
CC(C)(C)NC(=O)C(c1ccc(O)cc1)N(Cc1ccco1)C(=O)CCC(=O)Nc1ccccn1 (centres undefined)	i	i	i	i	i
Clc1ccc(OCCNCCc2ccccc2)cc1	i	i	i	98*	i
COc1cccc(/C=C2\SC(=S)N(CC3CCCO3)C2=O)c1 (centres undefined)	i	i	i	i	-6*
Cc1ccccc1NC(=S)NCCc1ccccn1	i	i	i	88*	i
O=C(O)CCC(=O)NN1C(=O)c2ccccc2NC1c1ccc(F)cc1 (centres undefined)	11*	i	i	i	i
Cc1nc(Cl)nc(N(C)c2ccccc2)c1[N+](=O)[O-]	i	i	i	i	-6*
COc1cccc2[nH]c3c(N4CCN(Cc5ccc6c(c5)OCO6)CC4)ncnc3c12	i	-6.71*	i	i	i
COc1ccc(C(=O)NCC(=O)OCC(=O)Nc2ccc(C)c(S(=O)(=O)N(C)C)c2)cc1OC	i	i	i	i	i
COc1ccc(NS(=O)(=O)c2cccc3ccccc23)cc1	i	i	i	i	i
COc1cccc(NC(=O)COc2cc(O)c3c(c2)OC(C)(C)CC3=O)c1	i	i	i	i	i
O=C(Nc1ccon1)c1csc2ccccc12	i	i	i	i	-7*
CCNC(=S)N1CCC(C(O)(c2ccccc2)c2ccccc2)CC1	i	i	i	100*	-6*
CC(C)Oc1ccc(N2CC(C(=O)NC3=NCCS3)CC2=O)cc1 (centres undefined)	i	i	i	i	i
Cc1nn(-c2cc(C(F)(F)F)ccc2Cl)c2nc(C(F)(F)F)[nH]c(=O)c12	i	i	i	i	i
Cc1nn(-c2cccc(Cl)c2)c2nc(C(F)(F)F)[nH]c(=O)c12	i	i	i	i	-8*
O=C(CN1CCN(Cc2ccccc2)CC1)Nc1ccc(N2CCOCC2)cc1	i	i	i	i	i
Nc1nonc1C(=O)NCCN=Cc1cc(Cc2ccccc2)cc(Br)c1O	i	i	i	i	i
Cc1ccc(-n2[nH]c(C)c(/C=N/Nc3ccc([N+](=O)[O-])cc3[N+](=O)[O-])c2=O)cc1	i	i	i	i	i
C=C(C)CNC(=S)N/N=C1\CCCCc2ccccc21	i	i	i	i	i
Cc1ccc(NC(=O)NCC(c2ccccc2)N(C)C)cc1 (centres undefined)	i	i	i	46*	i
O=C(Nc1nc2c(F)cc(F)cc2s1)C1CC(=O)N(Cc2ccco2)C1 (centres undefined)	i	i	i	i	i
CC(=O)c1ccc(N2CCN(c3ccc(S(=O)(=O)NCCCN(C)C)cc3[N+](=O)[O-])CC2)cc1	26*	i	i	i	i
Cc1cccc(C)c1NC(=S)NCCc1ccccn1	i	i	i	i	i
Cc1ccc(-c2cn(-c3ccc(SC(F)F)cc3)c3[n+]2CCC3)cc1	i	i	i	i	i
CCOC(=O)C1(Cc2cccc(F)c2)CCN(Cc2cn(CC)nc2C)CC1	i	i	i	78*	i
Cc1oc(-c2ccccc2F)nc1CS(=O)(=O)CC(=O)NCCCN1CC(C)CC(C)C1 (centres undefined)	i	i	i	57*	i
c1coc(CN=C2NC(=NCc3ccco3)c3ccccc32)c1	i	i	i	i	-7*
N=C1c2ccccc2CN1NC(=O)c1cccc(S(=O)(=O)N2CCOCC2)c1	i	i	i	i	i
